In ChEMBL document CHEMBL1152772, “Orally bioavailable antagonists of inhibitor of apoptosis proteins based on an azabicyclooctane scaffold” (J Med Chem, 2009):
Active and inactive are the calls of the source.

Legend:
[1] = tested on: MDA-MB-231; test: Induction of apoptosis in human MDA-MB-231 cells assessed as caspase 3/7 activation after 3 to 24 hrs
[2] = AUC in mouse at 25 mg/kg, po; assay type: ADME, organism-based; set-up: dose 25 mg/kg, route oral; conditions: plasma
[3] = tested on: Mus musculus; test: Toxicity in mouse bearing human MDA-MB-231 cells assessed as change in body weight at 50 mg/kg/day, po; assay type: organism-based; set-up: route oral; conditions: in vivo
Procedure, shortened: (§1)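 Female 8-week-old C.B-17 SCID.bg mice inoculated subcutaneously in the upper right flank with 1 × 10⁷ GFP-expressing MDA-MB-231-X1.1 cells. Once-daily oral gavage of vehicle or compound at 50 (mg/kg)/day began at tumors of ~200 mm³ (~1.5 weeks after inoculation), n = 14 per group. Caliper tumor volume V = 0.5ab². Progression defined as a 6-fold volume increase from day 0; body weight monitored.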

[4] = Half life in mouse at 25 mg/kg, po; assay type: ADME, organism-based; set-up: dose 25 mg/kg, route oral; conditions: in vivo
[5] = tested on: MDA-MB-231; test: Cytotoxicity against human MDA-MB-231 cells assessed as cell viability after 3 to 4 days
[6] = Cmax in mouse at 25 mg/kg, po; assay type: ADME, organism-based; set-up: dose 25 mg/kg, route oral; conditions: in vivo
[7] = tested on: MDA-MB-231; test: Antitumor activity against human MDA-MB-231 cells xenografted in mouse assessed as increase in median time for tumor progression at 50 mg/kg/day, po; assay type: functional, organism-based; procedure, shortened: as §1
[8] = tested on: MDA-MB-231; test: Induction of cIAP1 degradation in human MDA-MB-231 cells after 1 hr by Western blot; assay type: functional, cell-based
Procedure, shortened: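 MDA-MB-231 cells treated 1 h with a range of compound concentrations. Western blot probed with goat anti-c-IAP1, with mouse monoclonal anti-β-tubulin as loading control.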

[9] = tested on: HMEC; test: Cytotoxicity against HMEC cells assessed as cell viability after 3 to 4 days; conditions: Homo sapiens
[10] = tested on: HMEC; test: Induction of apoptosis in HMEC cells assessed as caspase 3/7 activation after 3 to 24 hrs; conditions: Homo sapiens
[11] = tested on: BT-549; test: Induction of apoptosis in human BT549 cells assessed as caspase 3/7 activation after 3 to 24 hrs
[12] = Binding affinity to MLXBIR3SG domain by fluorescence polarization competitive assay
[13] = target: E3 ubiquitin-protein ligase XIAP (Homo sapiens, UniProt P98170); test: Binding affinity to XIAP-BIR3 domain by fluorescence polarization competitive assay
E3 ubiquitin-protein ligase XIAP, sequence (P98170 whole entry, the tested form may be a part): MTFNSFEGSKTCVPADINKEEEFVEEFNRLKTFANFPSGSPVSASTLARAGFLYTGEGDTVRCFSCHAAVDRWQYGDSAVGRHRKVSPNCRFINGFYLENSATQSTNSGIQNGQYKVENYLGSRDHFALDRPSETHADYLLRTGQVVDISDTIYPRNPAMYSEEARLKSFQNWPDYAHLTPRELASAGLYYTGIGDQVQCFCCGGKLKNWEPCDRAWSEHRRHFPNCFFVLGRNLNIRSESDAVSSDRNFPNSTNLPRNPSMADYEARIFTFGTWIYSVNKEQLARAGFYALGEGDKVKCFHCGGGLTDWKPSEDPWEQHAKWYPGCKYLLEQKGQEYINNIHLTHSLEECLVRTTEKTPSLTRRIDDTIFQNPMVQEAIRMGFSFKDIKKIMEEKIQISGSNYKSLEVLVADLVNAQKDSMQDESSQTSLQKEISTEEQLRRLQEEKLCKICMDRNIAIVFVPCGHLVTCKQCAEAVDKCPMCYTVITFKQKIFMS

Row | EC50 [1] [nM] | EC50 [10] [nM] | EC50 [11] [nM] | Ki [12] [nM] | Ki [13] [nM] | Compound | EC50 [5] [nM] | EC50 [9] [nM] | also measured
1 | 490 | > 10000 | 470 |  |  | CN[C@@H](C)C(=O)N[C@H](C(=O)N1CC[C@H]2CC[C@H](NC(=O)c3cccc4ccccc34)[C@H]21)C(C)(C)C | 980 | > 10000 | AUC [2]: 5 µM·h; Activity [3]: Non-toxic; half-life [4]: 1.3 h; Cmax [6]: 3.6 µM; Activity [7]: Active; Activity [8]: Active
2 | 1320 | > 10000 | 190 |  |  | CN[C@@H](C)C(=O)N[C@H](C(=O)N1CC[C@H]2CC[C@H](NC(=O)c3ccc4ccccc4c3)[C@H]21)C(C)(C)C | 3290 | > 10000 | 
3 |  |  |  | 290 | 3000 | CN[C@@H](C)C(=O)N[C@H](C(=O)N1CCC[C@H]1CNC(=O)C(c1ccccc1)c1ccccc1)C(C)(C)C |  |  | 
4 | 4450 | > 10000 | 4070 |  |  | CN[C@@H](C)C(=O)N[C@H](C(=O)N1CC[C@H]2CC[C@H](NC(=O)c3ccc(F)c4ccccc34)[C@H]21)C(C)(C)C | 10200 | > 10000 | 
5 |  |  |  | 110 | 110 | CN[C@@H](C)C(=O)N[C@H](C(=O)N1CC[C@H]2CC[C@H](NC(=O)c3c(OC)ccc4ccccc34)[C@H]21)C(C)(C)C |  |  | 
6 |  |  |  | 440 | 640 | CN[C@@H](C)C(=O)N[C@H](C(=O)N1CC[C@H]2CC[C@H](NC(=O)c3coc4ccccc34)[C@H]21)C(C)(C)C |  |  | 
7 | 1580 | > 10000 | 1450 | 63 | 190 | CN[C@@H](C)C(=O)N[C@H](C(=O)N1CC[C@H]2CC[C@H](NC(=O)c3ccc(C)c4ccccc34)[C@H]21)C(C)(C)C | 3120 | > 10000 | 
8 |  |  |  | 780 | 1600 | CN[C@@H](C)C(=O)N[C@H](C(=O)N1CCC[C@H]1CNC(=O)c1cccc2ccccc12)C(C)(C)C |  |  | 

More lines, now with the values behind:

Row | Compound | EC50 [1] [nM] | EC50 [10] [nM] | EC50 [11] [nM] | Ki [12] [nM] | Ki [13] [nM] | EC50 [5] [nM] | EC50 [9] [nM] | also measured
9 | CN[C@@H](C)C(=O)N[C@H](C(=O)N1CC[C@H]2CC[C@H](NC(=O)c3ccc4c(c3)OCO4)[C@H]21)C(C)(C)C |  |  |  | 1300 | 1800 |  |  | 
10 | CN[C@@H](C)C(=O)N[C@H](C(=O)N1CC[C@H]2CC[C@H](NC(=O)c3csc4ccccc34)[C@H]21)C(C)(C)C |  |  |  | 110 | 160 |  |  | 
11 | CN[C@@H](C)C(=O)N[C@H](C(=O)N1CC[C@H]2CC[C@H](NC(=O)C3COc4ccccc43)[C@H]21)C(C)(C)C (some centres undefined) |  |  |  | 1500 | 1300 |  |  | 
12 | CN[C@@H](C)C(=O)N[C@H](C(=O)N1CC[C@H]2CC[C@H](NC(=O)c3ccc4[nH]nnc4c3)[C@H]21)C(C)(C)C |  |  |  | 260 | 1500 |  |  | 
13 | CN[C@@H](C)C(=O)N[C@H](C(=O)N1CC[C@H]2CC[C@H](NC(=O)N3CCc4ccccc43)[C@H]21)C(C)(C)C |  |  |  | 1900 | 1500 |  |  | 
14 | CN[C@@H](C)C(=O)N[C@H](C(=O)N1CC[C@H]2CC[C@H](NC(=O)C(c3ccccc3)c3ccccc3)[C@H]21)C(C)(C)C | 3590 | > 10000 | 1810 |  |  | 9640 | > 10000 | AUC [2]: 16 µM·h; half-life [4]: 1.5 h; Cmax [6]: 5 µM
